How the values were obtained:
[1] = biological target: T1, GABA-A receptor; alpha-5/beta-3/gamma-2 (Homo sapiens) (UniProt P18507+P28472+P31644); experiment: Efficacy for human GABA-A receptor alpha-5-beta-3-gamma-2 subunits expressed in mammalian fibroblast L(tk-)cells; format: cell-based
[2] = biological target: T2, Gamma-aminobutyric acid receptor subunit alpha-5 (Homo sapiens) (UniProt P31644); experiment: Binding selectivity for GABA-A alpha5 subunit over GABA-A alpha1,alpha2 or alpha3 subunit receptors
T2 sequence (whole entry): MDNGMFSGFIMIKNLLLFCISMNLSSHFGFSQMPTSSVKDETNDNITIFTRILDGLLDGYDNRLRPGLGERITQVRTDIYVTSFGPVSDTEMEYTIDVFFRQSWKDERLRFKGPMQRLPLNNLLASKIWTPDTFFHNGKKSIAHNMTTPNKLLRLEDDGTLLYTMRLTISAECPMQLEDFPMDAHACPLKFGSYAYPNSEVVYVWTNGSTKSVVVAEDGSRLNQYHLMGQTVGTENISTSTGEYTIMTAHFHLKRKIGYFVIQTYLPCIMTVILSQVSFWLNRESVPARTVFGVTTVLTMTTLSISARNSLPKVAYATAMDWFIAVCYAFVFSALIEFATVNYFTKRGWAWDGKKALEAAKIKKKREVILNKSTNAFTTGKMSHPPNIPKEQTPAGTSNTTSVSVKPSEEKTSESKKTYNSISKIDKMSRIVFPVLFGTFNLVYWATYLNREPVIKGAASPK
Procedure, shortened: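 Ki from [3H]Ro 15-1788 displacement at human recombinant α1, α2, α3 or α5 with β3γ2 receptors in L(tk-) cell membranes. […] Ki is geometric mean ± SEM of three determinations, and the ratio is taken against the α5 Ki.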

[3] = biological target: GABA-A receptor; alpha-2/beta-3/gamma-2 (Homo sapiens) (UniProt P18507+P28472+P47869); experiment: Efficacy for human GABA-A receptor alpha-2-beta-3-gamma-2 subunits expressed in mammalian fibroblast L(tk-)cells; format: cell-based
[4] = biological target: T3, Gamma-aminobutyric acid receptor subunit alpha-5 (Mus musculus) (UniProt Q8BHJ7); experiment: In vivo [3H]L-655708 binding to mouse GABA-A receptor alpha-5 subunit at 3 mg/kg ip dose; format: organism-based; set-up: dose 3 mg/kg
T3 sequence (whole entry): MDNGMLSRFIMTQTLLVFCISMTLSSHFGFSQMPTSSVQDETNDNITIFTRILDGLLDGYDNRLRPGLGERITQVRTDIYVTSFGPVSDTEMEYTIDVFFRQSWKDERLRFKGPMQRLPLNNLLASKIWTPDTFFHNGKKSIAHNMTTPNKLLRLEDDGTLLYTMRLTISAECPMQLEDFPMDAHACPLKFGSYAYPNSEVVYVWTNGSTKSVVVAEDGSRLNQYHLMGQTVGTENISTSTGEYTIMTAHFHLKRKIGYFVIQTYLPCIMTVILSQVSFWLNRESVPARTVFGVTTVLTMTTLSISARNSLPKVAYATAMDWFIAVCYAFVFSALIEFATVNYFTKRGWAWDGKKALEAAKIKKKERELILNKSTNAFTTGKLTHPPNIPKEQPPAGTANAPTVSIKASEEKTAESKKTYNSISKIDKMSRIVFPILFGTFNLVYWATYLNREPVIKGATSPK
Procedure, shortened: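 Mice were dosed ip at 10 mL/kg in 70% PEG 300. Controls were vehicle (total binding) and 5 mg/kg bretazenil (nonspecific). [3H]L-655,708 (11 µCi/mL, 1 mL/kg) was given iv 1 min before killing, 30 min after drug. Forebrain was homogenized in ice-cold 10 mM KH2PO4/100 mM KCl pH 7.4, filtered and counted by scintillation. Occupancy = 100 − (drug/vehicle specific binding)×100.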

[5] = biological target: T1, GABA-A receptor; alpha-5/beta-3/gamma-2 (Homo sapiens); experiment: Efficacy for GABA-A receptor alpha-5-beta-3-gamma-2 subunits expressed in Xenopus laevis oocytes by two-electrode voltage clamp recording; format: cell-based; details: Oocyte
Procedure, shortened: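 Two-electrode voltage clamp on Xenopus laevis oocytes injected with human α5β3γ2 cDNA, recorded 2-4 days after injection. Expression checked with 3 mM GABA; oocytes with currents <0.3 μA rejected. A GABA EC20 was determined per oocyte. Compound applied at a single concentration near 100× Ki. Efficacy (%) = (current with compound/control EC20 current × 100) − 100.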

[6] = biological target: GABA-A receptor; alpha-3/beta-3/gamma-2 (Homo sapiens) (UniProt P18507+P28472+P34903); experiment: Efficacy for human GABA-A receptor alpha-3-beta-3-gamma-2 subunits expressed in mammalian fibroblast L(tk-)cells; format: cell-based
[7] = biological target: GABA-A receptor; alpha-1/beta-3/gamma-2 (Homo sapiens) (UniProt P14867+P18507+P28472); experiment: Efficacy for human GABA-A receptor alpha-1-beta-3-gamma-2 subunits expressed in mammalian fibroblast L(tk-)cells; format: cell-based
[8] = biological target: T4, GABA-A receptor; alpha-3/beta-3/gamma-2 (Homo sapiens, UniProt P18507+P28472+P34903); experiment: Binding affinity to human gamma-amino butyric-acid A receptor alpha-3-beta-3-gamma-2, using a [3H]-Ro- 15-1788 radioligand; format: protein-complex assay
T4 sequence (P18507 whole entry): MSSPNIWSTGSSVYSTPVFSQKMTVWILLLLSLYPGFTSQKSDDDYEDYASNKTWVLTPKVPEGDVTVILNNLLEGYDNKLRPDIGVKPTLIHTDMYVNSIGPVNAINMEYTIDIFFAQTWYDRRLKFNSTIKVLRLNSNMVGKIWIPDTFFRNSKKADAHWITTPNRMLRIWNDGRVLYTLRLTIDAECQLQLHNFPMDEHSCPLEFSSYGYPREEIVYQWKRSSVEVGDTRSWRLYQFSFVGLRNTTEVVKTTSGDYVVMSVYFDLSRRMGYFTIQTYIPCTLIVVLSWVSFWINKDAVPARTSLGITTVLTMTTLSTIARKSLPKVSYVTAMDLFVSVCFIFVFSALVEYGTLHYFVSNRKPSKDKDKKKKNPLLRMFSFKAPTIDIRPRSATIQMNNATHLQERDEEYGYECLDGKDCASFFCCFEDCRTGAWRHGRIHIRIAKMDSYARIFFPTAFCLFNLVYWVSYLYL
T4 sequence (P28472 whole entry): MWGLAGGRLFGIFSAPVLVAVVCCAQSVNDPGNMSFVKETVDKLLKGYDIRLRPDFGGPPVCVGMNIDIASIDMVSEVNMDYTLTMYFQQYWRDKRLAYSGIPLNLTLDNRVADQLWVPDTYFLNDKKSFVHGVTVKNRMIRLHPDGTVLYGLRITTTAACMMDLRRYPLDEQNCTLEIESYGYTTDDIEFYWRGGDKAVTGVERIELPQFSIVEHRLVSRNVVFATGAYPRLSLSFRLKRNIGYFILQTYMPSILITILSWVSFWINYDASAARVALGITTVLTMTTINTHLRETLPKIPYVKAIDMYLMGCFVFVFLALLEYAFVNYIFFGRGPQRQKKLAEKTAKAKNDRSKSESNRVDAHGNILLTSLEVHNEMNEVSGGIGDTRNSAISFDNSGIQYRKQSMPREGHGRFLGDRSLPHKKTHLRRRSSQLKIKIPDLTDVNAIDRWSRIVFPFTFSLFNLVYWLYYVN
T4 sequence (P34903 whole entry): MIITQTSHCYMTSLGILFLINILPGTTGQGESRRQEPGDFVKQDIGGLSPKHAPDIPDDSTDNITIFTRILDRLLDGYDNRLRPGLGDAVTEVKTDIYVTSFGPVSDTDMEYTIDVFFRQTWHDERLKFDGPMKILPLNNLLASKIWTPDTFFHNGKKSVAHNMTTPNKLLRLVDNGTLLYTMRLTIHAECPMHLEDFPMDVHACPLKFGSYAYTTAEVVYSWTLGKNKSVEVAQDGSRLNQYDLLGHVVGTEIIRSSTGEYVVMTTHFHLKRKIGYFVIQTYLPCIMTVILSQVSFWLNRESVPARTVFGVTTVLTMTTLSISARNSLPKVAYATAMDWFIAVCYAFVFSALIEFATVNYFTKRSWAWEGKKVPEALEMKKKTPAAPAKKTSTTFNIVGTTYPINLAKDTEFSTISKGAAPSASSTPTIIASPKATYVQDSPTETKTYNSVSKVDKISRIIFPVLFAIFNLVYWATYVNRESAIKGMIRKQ
Procedure, shortened: (§1)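 Displacement of [3H]Ro 15-1788 binding from harvested L(tk-) cells stably expressing human recombinant GABA-A receptors with β3 and γ2 subunits plus α1, α2, α3 or α5. […] Ki given as geometric mean ± SEM of three independent determinations.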

[9] = biological target: T2, Gamma-aminobutyric acid receptor subunit alpha-5 (Homo sapiens); experiment: Binding selectivity for human gamma-aminobutyric-acid A receptor alpha-5 over GABA A alpha1,alpha2 and alpha-3 receptors
[10] = biological target: T5, GABA-A receptor; alpha-2/beta-3/gamma-2 (Homo sapiens, UniProt P18507+P28472+P47869); experiment: Binding affinity to human gamma-amino butyric-acid A receptor alpha-2-beta-3-gamma-2, using a [3H]-Ro- 15-1788 radioligand; format: protein-complex assay; procedure, shortened: as §1
T5 sequence (P18507 whole entry): T4 sequence (P18507 whole entry)
T5 sequence (P28472 whole entry): T4 sequence (P28472 whole entry)
T5 sequence (P47869 whole entry): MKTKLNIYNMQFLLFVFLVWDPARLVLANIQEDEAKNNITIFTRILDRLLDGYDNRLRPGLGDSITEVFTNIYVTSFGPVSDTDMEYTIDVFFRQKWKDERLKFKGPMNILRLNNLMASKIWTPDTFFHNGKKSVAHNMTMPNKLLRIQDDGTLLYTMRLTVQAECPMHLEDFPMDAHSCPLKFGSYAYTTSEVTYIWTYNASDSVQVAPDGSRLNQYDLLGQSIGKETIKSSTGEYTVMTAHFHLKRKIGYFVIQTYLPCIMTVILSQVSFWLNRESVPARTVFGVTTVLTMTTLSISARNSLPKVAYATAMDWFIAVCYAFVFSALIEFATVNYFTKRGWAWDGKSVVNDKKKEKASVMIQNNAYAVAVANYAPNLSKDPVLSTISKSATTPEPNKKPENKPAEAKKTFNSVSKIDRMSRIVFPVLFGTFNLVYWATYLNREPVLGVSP

[11] = biological target: T6, GABA-A receptor; alpha-5/beta-3/gamma-2 (Homo sapiens, UniProt P18507+P28472+P31644); experiment: Binding affinity to human GABA A alpha-5-beta-3-gamma-2 receptor, using a [3H]-Ro- 15-1788 radioligand; format: protein-complex assay; procedure, shortened: as §1
T6 sequence (P18507 whole entry): T4 sequence (P18507 whole entry)
T6 sequence (P28472 whole entry): T4 sequence (P28472 whole entry)
T6 sequence (P31644 whole entry): T2 sequence (whole entry)

[12] = biological target: T7, GABA-A receptor; alpha-1/beta-3/gamma-2 (Homo sapiens, UniProt P14867+P18507+P28472); experiment: Binding affinity to human gamma-aminobutyric-acid A receptor alpha-1-beta-3-gamma-2, determined using [3H]-Ro- 15-1788 radioligand; format: protein-complex assay; procedure, shortened: as §1
T7 sequence (P14867 whole entry): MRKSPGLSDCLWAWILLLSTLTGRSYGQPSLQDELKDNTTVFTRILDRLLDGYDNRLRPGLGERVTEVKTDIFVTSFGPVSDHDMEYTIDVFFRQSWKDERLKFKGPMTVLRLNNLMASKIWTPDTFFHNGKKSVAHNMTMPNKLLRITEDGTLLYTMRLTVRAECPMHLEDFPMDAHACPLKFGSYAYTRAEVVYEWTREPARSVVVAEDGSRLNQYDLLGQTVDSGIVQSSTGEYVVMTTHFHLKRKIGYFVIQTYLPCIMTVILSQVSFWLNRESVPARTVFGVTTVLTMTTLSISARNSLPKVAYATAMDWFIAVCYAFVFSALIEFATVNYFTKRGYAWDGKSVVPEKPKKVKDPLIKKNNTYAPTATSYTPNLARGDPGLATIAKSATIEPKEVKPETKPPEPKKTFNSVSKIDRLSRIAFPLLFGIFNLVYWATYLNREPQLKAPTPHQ
T7 sequence (P18507 whole entry): T4 sequence (P18507 whole entry)
T7 sequence (P28472 whole entry): T4 sequence (P28472 whole entry)

[13] = biological target: GABA-A receptor; anion channel; experiment: Binding affinity for GABA-A Benzodiazepine receptor; format: protein-complex assay; procedure, shortened: as §1

SMILES	Efficacy [5]	Ki [8] [nM]	Selectivity [9]	Ki [10] [nM]	Ki [11] [nM]	Ki [12] [nM]	also measured
CC1(C)CC(=O)c2c(SCCO)sc(-c3nccs3)c2C1	-38						Efficacy [1]: -51%; Selectivity [2]: 13; Efficacy [3]: -1%; Occupancy [4]: 91%; Efficacy [6]: -3%; Efficacy [7]: -21%
CC1(C)CC(=O)c2c(SCCCO)sc(-c3nccs3)c2C1	25	48	17	48	4.7	79	
CC1(C)CC(=O)c2c(Sc3nccs3)sc(-c3cc[nH]n3)c2C1	-7	48	34	19	1.4	4.3	
CSc1sc(-c2nccs2)c2c1C(=O)CC(C)(C)C2	-24		28				
CC(=O)c1cc2c(s1)CCCC1=C2NN(c2ccc(Cl)cc2)C(=O)C1							Ki [13]: 4.2 nM
CC(C)Nc1sc(-c2cc[nH]n2)c2c1C(=O)CC(C)(C)C2	-2	87	22	44	3.9	72	
CCc1c(C(=O)OC)ncc2[nH]c3cc(OC)c(OC)cc3c12	-34		6				Efficacy [3]: -53%; Efficacy [7]: -71%
CC1(C)CC(=O)c2c(Sc3nccs3)sc(-c3nccs3)c2C1	-5	28	28	39	1.4	24	
CSc1sc(-c2cc[nH]n2)c2c1C(=O)CC(C)(C)C2	-3		13				
